# Screens: PubChem, Broad Institute
# Sampled rows, rich in hits. Any-hit rate of the full collection: about 2.4%.
# rRNA inh HTS – selective bacterial rRNA inhibition in E. coli; E. coli WT GFP vs humanized-ribosome RFP mutants, fluorescence, 24 h; stronger effect = lower value; DMSO median 0, no signal -100; GFP signal change (wild-type ribosome), % (concentration not given with the values); 1.6% of 350,000 active; AID 720706;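 active means significant combined selectivity score with lowered wild-type GFP, culture density cut under 30%, mutant RFP and density less affected; inactive means any of these conditions unmet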
# CASP6 VEID inh – caspase-6 (human) enzyme inhibition. P55212. purified caspase-6, Z-VEID-R110 cleavage fluorescence. inhibition, % at 12.5 µM. 0.53% of 350,000 active;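 active means mean inhibition across replicates at least about 35%, with every replicate also reaching that limit, limit read from the data; inconclusive means only one of the two criteria met; inactive means neither criterion met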;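 further: 0% = median of neutral control wells and 100% = no fluorescence left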
# Target sequence (P55212 24-179 limits assumed): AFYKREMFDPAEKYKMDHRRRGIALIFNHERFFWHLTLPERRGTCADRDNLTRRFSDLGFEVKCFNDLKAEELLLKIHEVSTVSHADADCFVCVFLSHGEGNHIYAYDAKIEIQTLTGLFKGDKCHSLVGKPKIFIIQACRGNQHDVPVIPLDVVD
# Target sequence (P55212 194-293 limits assumed): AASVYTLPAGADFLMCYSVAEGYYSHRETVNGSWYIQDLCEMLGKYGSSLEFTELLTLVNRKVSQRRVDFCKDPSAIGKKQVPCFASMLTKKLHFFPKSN
# PGC1a acetyl inh – lowers PGC1a acetylation signal in U2OS cells; AID 651687; AlphaScreen anti-acetyl-lysine; with virally co-expressed GCN5 acetyltransferase; inhibition, % at 15.6 µM; 0.17% of 350,000 active;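 active means every replicate shows inhibition of at least 40%; inconclusive means mean inhibition at least 40% but some replicate below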;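 further: 0% = neutral control wells and 100% = positive control wells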
# ERAP1 HTS inh – inhibitors of human ERAP1 aminopeptidase | Q9NZ08 | recombinant ERAP1, Leu-AMC fluorescence, 60 min | inhibition, % at 10.7 µM | 0.15% of 340,000 active;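 active means mean replicate inhibition of at least 30%, or all replicates individually reaching that 30% level; inactive means mean below 30% and not every replicate reaching it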;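 further: 0% = neutral control wells and 100% = L-leucinethiol positive control wells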
# ARNT TACC3 PPI – disruptors of human ARNT/TACC3 interaction; Q9Y6A5; AlphaScreen His-ARNT PAS-B/GST-TACC3 binding, luminescence; TACC3 fragment carries E629A point mutation; inhibition, % at 9.99 µM; 0.66% of 390,000 active;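 active means mean inhibition of replicates at least 50% and at least half of replicates each reaching 50%; inconclusive means half or more replicates reach 50% but mean below 50%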;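 further: 0% = complete ARNT plus TACC3 wells and 100% = ARNT alone without TACC3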
# S100A4 MyoIIA – inhibitors of human S100A4 binding to myosin IIA peptide; S100A4/TAMRA-MyoIIA peptide fluorescence polarization; AID 652163; P26447; inhibition, % at 10.7 µM; 0.14% of 360,000 active;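 active means mean inhibition of at least 70% across replicates, with every replicate also reaching that level; inconclusive means mean inhibition reaches 70% but some replicates fall short; inactive means mean inhibition below 70%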
# Target sequence (P26447 whole entry, looked up): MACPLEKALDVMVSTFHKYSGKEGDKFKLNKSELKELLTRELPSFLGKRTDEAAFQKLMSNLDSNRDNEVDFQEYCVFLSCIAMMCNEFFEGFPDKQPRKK
#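 Compound dosing: one dose per compound; test system: human S100A4 monomer with TAMRA-labelled myosin IIA peptide; probe or stimulus: TAMRA-labelled myosin IIA heavy-chain peptide probe, 5 nM; medium: HEPES buffer with Ca2+, pH 7.2; schedule: 5 min incubation before reading; benchmarks: neutral control DMSO, positive control TFP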
# AID977621 – wild-type E. coli growth inhibition versus H69 humanized strain – H69 mutant RFP, wild-type GFP, cherry-pick, dose response; shares compounds with rRNA inh HTS; fluorescence, 24 h; activity change, negative = inhibition at 50 µM; 1,900 tested, under 10 active; AID 977621;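 active means Wild-type ribosome reporter drop at least double the humanized mutant ribosome reporter drop, growth loss under a set limit; inconclusive means no clear call, values can overlap the other calls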;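 further: wild-type GFP and H69 mutant RFP strains grown together 50/50 in each well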
# AID977628 – E. coli growth inhibition, wild-type GFP versus h24 humanized RFP strain, dose response, h24 mutant RFP vs wild-type GFP, cherry-pick; E. coli WT GFP strain growth, fluorescence, 24 h; shares compounds with rRNA inh HTS; activity change, negative = inhibition at 50 µM; 1,900 tested, under 10 active;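 active means compound lowering the normal-ribosome reporter at least twice as much as the humanized-ribosome reporter, growth loss under a set limit; inconclusive means no clear call, values can overlap the other calls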;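 further: wild-type GFP and h24 humanized RFP strains co-cultured 1 to 1 per well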
# Numbers without * were called inactive; ? = inconclusive; nt = no result shown.
SMILES,rRNA inh HTS,CASP6 VEID inh,PGC1a acetyl inh,ERAP1 HTS inh,ARNT TACC3 PPI,S100A4 MyoIIA,AID977621,AID977628
C[C@@H]1CN([C@@H](C)CO)C(=O)c2cccc(NC(=O)c3cnccn3)c2O[C@@H]1CN(C)Cc1ccc(C(F)(F)F)cc1,-3.9,3.2,-4.0,1.5,2.8,35.6,nt,nt
COc1ccccc1C(=O)NNC(=S)NC(=O)c1cc(OC)c(OC)c(OC)c1,-30.1,-5.7,nt,0.3,-0.7,-7.8,nt,nt
Brc1ccc(-c2nc3c4ccccc4ccn3c2Cc2ccccc2)cc1,-21.9*,-0.4,-2.7,-2.6,nt,-13.8,9.08,0.426
CSc1ccccc1OCc1cc(C(=O)N(C)Cc2nonc2C)no1,-30.0*,-0.3,-1.7,4.9,-3.3,-2.0,-13.8,-12.1
Cn1nnnc1Sc1ncnc2scc(-c3ccc(Cl)cc3)c12,-42.3,0.1,37.2,2.3,nt,-2.1,nt,nt
Cc1nc2ccccn2c1C(=O)Nc1ccc(Cl)cc1,-18.0*,-5.2,8.3,-2.9,-20.4,2.8,-8.14,-6.14
Cc1ccc(NC(=O)CCCSc2ccccc2)cc1S(=O)(=O)N1CCOCC1,-24.4*,0.2,0.3,-3.1,-0.8,3.9,-19.3,nt
O=C(NCc1ccc(Cl)cc1)c1csc(-c2cccnc2)n1,-36.7*,9.7,14.8,-2.4,-8.8,1.3,?,nt
O=C(Nc1ccc(OCC(=O)N2CCC(Cc3ccccc3)CC2)cc1)c1ccco1,nt,nt,-67.4,nt,-3.4,nt,nt,nt
CCC(=O)N[C@@H]1CC[C@@H](CCn2cc(-c3cccc(OC)c3)nn2)O[C@@H]1CO,1.6,3.0,1.5,-1.4,-0.3,5.2,nt,nt
N#Cc1nc(COc2ccc(F)cc2)oc1N1CCCC1,nt,nt,-5.7,nt,14.2,nt,nt,nt
CCCC(=O)Nc1ccc2c(c1)OC[C@@H](C)N(CCc1ccccc1)C[C@H](C)[C@@H](OC)CN(C)C2=O,-3.7,nt,-45.7,nt,nt,nt,nt,nt
C[C@@H]1CN([C@H](C)CO)C(=O)c2c(c3ccccc3n2C)-c2ccccc2CO[C@@H]1CN(C)C(=O)Cc1ccccc1,2.8,0.9,-42.7,-0.9,12.3,-2.2,nt,nt
COc1ccc(C#Cc2ccc3c(c2)[C@@H]2[C@@H](CCN2Cc2nccs2)[C@@H](CO)N3)cc1,-21.9*,nt,1.4,nt,18.6,nt,nt,?
CC(=NNC(=O)c1ccncc1)c1cccc(Br)c1,12.8,3.0,-7.1,3.9,3.6,-0.5,nt,nt
Fc1cccc(Cc2c(-c3ccco3)nc3c4ccccc4ccn23)c1,-21.3*,-1.7,1.1,-2.4,nt,-9.6,-9.83,nt
CCC(=O)Nc1ccc2c(c1)OC[C@@H](C)N(C(=O)c1cccnc1)C[C@H](C)[C@@H](OC)CN(C)C2=O,1.2,-0.4,2.9,-3.6,-11.6,10.7,nt,nt
COC(=O)c1cc2c(c3c4cc(F)ccc4n(S(=O)(=O)c4ccccc4)c13)C(=O)N(Cc1ccco1)C2,-17.9*,-1.6,nt,-5.1,nt,-4.7,-2.13,?
COC(C(=O)N/N=C(\C)c1ccc(O)cc1)c1ccccc1 (stereo not drawn),-1.5,0.8,5.3,-0.1,0.5,-3.6,nt,nt
O=C(Nc1ccc(F)cc1)N1CC(=O)N2[C@H](C1)[C@H](c1ccc(C#Cc3ccc(F)cc3)cc1)[C@@H]2CO,-5.5,2.8,-9.4,4.1,nt,-4.4,nt,nt
CCOC(=O)c1cccc(OS(=O)(=O)Cc2ccccc2)c1,-25.5*,1.2,5.5,1.4,nt,2.0,-9.12,nt
COc1ccc(S(=O)(=O)N2CC3(CN(Cc4ccccc4OC)[C@@H](CO)c4[nH]c5cc(OC)ccc5c43)C2)cc1,-4.0,nt,-22.2,nt,nt,nt,nt,nt
c1ccc(CNc2ncnc3sccc23)cc1,-21.3*,-0.5,nt,-0.4,-5.9,4.1,nt,?
Nc1ccc(C(=O)Nc2ccccc2C(=O)O)cc1,nt,nt,-11.2,nt,12.1,nt,nt,nt
C[C@H]1CN([C@@H](C)CO)C(=O)Cc2cc(NC(=O)Nc3ccc(F)cc3)ccc2O[C@@H]1CN(C)C(=O)Nc1cccc2ccccc12,-1.3,3.4,-1.0,2.6,1.4,-0.6,nt,nt
SMILES,rRNA inh HTS,CASP6 VEID inh,PGC1a acetyl inh,ERAP1 HTS inh,ARNT TACC3 PPI,S100A4 MyoIIA,AID977621,AID977628
CN(C)CCCNC(=O)[C@H]1[C@H](CO)[C@H]2Cn3c(ccc(-c4ccc(F)cc4)c3=O)[C@@H]1N2C,2.5,nt,1.1,nt,nt,nt,nt,nt
Cc1cc(C)c2nc3sc(=Cc4ccc(-c5ccccc5C(=O)O)o4)c(=O)n3c2c1,-1.2,nt,nt,-3.7,nt,-2.9,nt,nt
COc1ccc2c3c([nH]c2c1)[C@@H](CO)N(C)CC31CCN(C(=O)C2CC2)CC1,2.4,nt,-6.2,nt,nt,nt,nt,nt
Nc1ncncc1-c1ccc2ccccc2c1,-31.5*,-1.1,nt,0.4,3.0,0.1,-14.4,?
CO[C@@H]1CN(C)C(=O)c2cc(NC(=O)c3ccc4c(c3)OCO4)ccc2OC[C@H](C)N(CCC(F)(F)F)C[C@@H]1C,-3.6,0.0,-2.0,-3.3,4.5,1.2,nt,nt
CSc1nnc(-c2cc3c(s2)-c2ccccc2CC3)o1,nt,nt,-10.5,nt,-2.8,nt,nt,nt
CCOC(=O)C(C)Sc1nc(N2CCOCC2)c2c(c1C#N)CC(C)(C)OC2 (stereo not drawn),-28.6*,1.9,-14.8,-2.2,nt,6.9,-10.8,-10.3
COc1ccc(OCCC(=O)OCC(=O)NCCC2=CCCCC2)cc1,-24.2*,-4.2,nt,-0.3,-1.8,-1.6,-12.8,-9.71
N#Cc1nc(COc2cccc(Cl)c2)oc1N1CCCC1,-32.5*,1.7,4.3,4.2,30.9,-6.4,-9.63,-9.86
Cc1[nH][nH]c(=O)c1C(c1c(C)[nH][nH]c1=O)c1cn(Cc2ccc(F)cc2)c2ccccc12,nt,nt,nt,nt,42.1,nt,nt,nt
O=C(C(=O)N1CCC(CNS(=O)(=O)c2ccc(C(F)(F)F)cc2)CC1)c1cc2ccccc2o1,-7.0,-3.5,nt,3.9,nt,2.2,nt,nt
C[C@H](CO)N1C[C@H](C)[C@H](CN(C)S(=O)(=O)c2cn(C)cn2)OCCCC[C@H](C)Oc2ccc(NC(=O)C3CCCCC3)cc2C1=O,-0.7,0.9,nt,-5.3,-1.4,-12.9,nt,nt
